TRPML3 ag: human TRPML3 channel agonists, primary screen, cell-based, HEK293 TRPML3-YFP, Fluo-8 calcium fluorescence, 3 µM | Mucolipin-3 (Homo sapiens), Q8TDD5 | 100% = the carbachol control signal | 220,000 tested, 0.29% active | AID 1448, 2008 | activation, % at 3 µM;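 active = activation above its plate's cutoff, the mean activation of the plate's test wells plus 3 SD, cut at about 12% in these data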
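Material: HEK293 cells stably carrying human TRPML3-YFP; compound dosing: single dose, 3 µM final nominal compound, 0.3% DMSO final; incubation: 1-h 37 °C dye load, 5-s basal, 120-s post-compound reads; technique: Fluo-8 intracellular calcium fluorescence, excitation 470-495 nm, emission 515-575 nm; read-out basis: percent activation from peak-to-basal fluorescence ratio, scaled between DMSO and carbachol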
OXTR potentiator: human OXTR potentiators, primary screen, fluorescence, CHO-OTR cells, Fluo-8 calcium. Oxytocin receptor (Homo sapiens), P30559. Fluo-8 calcium fluorescence, potentiator mode; 0% = oxytocin EC15, 100% = EC100. activation, % at 3 µM. 320,000 tested, 0.061% active. AID 2445, 2010;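 active = activation above that plate's cutoff, the mean activation of tested compounds plus 3 SD, cut at about 6.6% in these data, passing the limit was not always enough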
Target sequence (P30559 whole entry, looked up): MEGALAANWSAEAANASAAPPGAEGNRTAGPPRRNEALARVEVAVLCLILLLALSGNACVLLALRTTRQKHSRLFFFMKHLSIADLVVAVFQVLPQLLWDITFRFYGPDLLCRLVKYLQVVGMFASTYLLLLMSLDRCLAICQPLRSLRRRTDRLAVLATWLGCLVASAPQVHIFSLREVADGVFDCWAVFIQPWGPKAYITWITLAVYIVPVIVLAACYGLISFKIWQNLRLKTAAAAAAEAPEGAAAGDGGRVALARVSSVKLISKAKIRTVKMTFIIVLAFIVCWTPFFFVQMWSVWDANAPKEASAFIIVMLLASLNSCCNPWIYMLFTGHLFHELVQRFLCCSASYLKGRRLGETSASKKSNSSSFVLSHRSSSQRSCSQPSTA
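Replication – single well per compound, singlicate · Assay system – CHO cell line stably expressing human OTR · Timing – 6 min pre-incubation, 100 s read · Measure – normalized max/min fluorescence ratio, % activation · Doses – 3.0 µM, one dose · Detection – Fluo-8 calcium dye fluorescence · Probe or stimulus – oxytocin near EC15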
TRPN1 ag: zebrafish TRPN1 channel agonists, primary screen, cell-based, HEK293, calcium fluorescence | transient receptor potential cation channel N1 (TRPN1/NompC), Danio rerio | HEK293 zebrafish TRPN1-YFP, Fluo-8 calcium fluorescence; 100% = response to 87 µM carbachol | activation, % at 3 µM | 220,000 tested, 0.18% active | AID 1424, 2008;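 active = activation above its plate's cutoff, the mean activation of test wells on that plate plus 3 SD, cut at about 19% in these data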
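Assay system: Zebrafish TRPN1-YFP in HEK293 cells | Incubation: Dye loading 1 h at 37 °C, then 30 min room temperature | Measured by: Kinetic Fluo-8 fluorescence, ex 470-495, em 515-575 nm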
OXTR agonist: human OXTR agonists, primary screen, fluorescence, CHO-OTR cells, Fluo-8 calcium; AID 2435, 2010; 320,000 tested, 0.32% active; activation, % at 3 µM; Fluo-8 calcium fluorescence; normalized: DMSO 0%, oxytocin 100%; Oxytocin receptor (Homo sapiens), P30559;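 active = activation above the mean of all tested compounds plus 3 SD, cutoff set per screening run, cut at about 20% in these data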;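 also: peak over basal fluorescence ratio from a 100 s FLIPR kinetic read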
V1aR counter: agonists of human V1a receptor, primary screen, counter-screen for OXTR agonist project, fluorescence, CHO-V1R cells. 320,000 tested, 0.25% active. Fluo-8 calcium fluorescence, agonist mode; 0% DMSO, 100% 3 nM vasopressin. activation, % at 3 µM;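 active = activation above the mean activation of all tested compounds plus 3 SD, per screening run, cut at about 20% in these data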;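 also: signal is peak over basal fluorescence ratio across a 100 second FLIPR read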
Of the large screens only hits and unclear results are named; the others gave an inactive call. Only some compounds are listed: those with a hit (about 0.58% of all), similar ones and a draw of the others.

CCN1C(=O)c2cccc3c(S(=O)(=O)Nc4ccccc4OC)ccc1c23	TRPML3 ag 123, TRPN1 ag 46
Clc1ncccc1-c1nc2ccccc2s1	none
COc1cc(/C=C2\SC(=S)N(NS(=O)(=O)c3ccc(C)cc3)C2=O)ccc1O	TRPML3 ag 23.8, TRPN1 ag 37.5, OXTR agonist 24.1, V1aR counter 39.3
C#CCOCCOCCOCCNc1nc(N2CCOCC2)nc(N2CCN(C(=O)CCCCCCCCCCNC(=O)[C@@H]([C@H](C)CC)n3cc(CCCCCN)nn3)CC2)n1	none (no result: TRPML3 ag, TRPN1 ag)
C#CCOCCOCCOCCNc1nc(N2CCN(C(=O)CCCCCCCCCCNC(=O)[C@H]([C@@H](C)CC)n3cc(CCCCCN)nn3)CC2)nc(N2CCN(C(=O)CCCCCCCCCCNC(=O)[C@@H]([C@H](C)CC)n3cc(CCCCCN)nn3)CC2)n1	V1aR counter 27 (no result: TRPML3 ag, TRPN1 ag)
CCN(CC)c1ccc(/C=C(\C#N)c2nc(-c3cccs3)c(NC(C)=O)s2)cc1	TRPML3 ag 29.4, TRPN1 ag 21.6 (no result: OXTR potentiator, OXTR agonist, V1aR counter)
O=[N+]([O-])c1ccc(/C=C/C2=NN(c3ccccc3)C(c3ccco3)C2)o1 (stereo not drawn)	TRPML3 ag 21, TRPN1 ag 23 (no result: OXTR potentiator, OXTR agonist, V1aR counter)
CC(=O)Nc1cccc(C(=O)/C=C/c2ccc(N(C)C)cc2)c1	TRPML3 ag 20, TRPN1 ag 44, OXTR agonist 195, V1aR counter 132
CCCCN1C(=O)/C(=C/C=C2\Oc3ccccc3N2CC)SC1=S	none (no result: OXTR potentiator, OXTR agonist, V1aR counter)
CC1(C)CC[C@]2(C(=O)O)CC[C@]3(C)C(=CC[C@@H]4[C@@]5(C)CC[C@H](O[C@@H]6O[C@H](C(=O)O)[C@@H](O)[C@H](O[C@@H]7OC[C@H](O)[C@H](O)[C@H]7O)[C@H]6O)C(C)(C)[C@@H]5CC[C@]43C)[C@@H]2C1	OXTR agonist 56.0, V1aR counter 108.4 (no result: TRPML3 ag, TRPN1 ag)
CC1(c2ccc(OC(F)F)cc2)NC(=O)N(CC(=O)Nc2ccccc2)C1=O (stereo not drawn)	OXTR agonist 47, V1aR counter 32 (no result: TRPML3 ag, TRPN1 ag)
CN1CCS/C1=C\C=C1/SC(=S)N(CC(=O)O)C1=O	TRPN1 ag 30.8 (no result: OXTR potentiator, OXTR agonist, V1aR counter)
O=P(COCCOCCOCCOCP(=O)(c1ccccc1)c1ccccc1)(c1ccccc1)c1ccccc1	none
COc1cccc(NC(=O)Cn2nnc(C(=O)Nc3ccccc3)c2N)c1	none
O=c1cc(O)c2c(=O)n(-c3ccccc3)c3c(c2o1)CCCCCC3	none
CC(Oc1ccc(Br)cc1)C(=O)Nc1ccc(S(=O)(=O)N(C)C2CCN(C)CC2)cc1 (stereo not drawn)	OXTR agonist 64, V1aR counter 47 (no result: TRPML3 ag, TRPN1 ag)
Cc1cc(Nc2ccccc2)nc(NCc2ccccc2)n1	none
O=C1/C(=C\c2c(NCCOCCO)nc3ccccn3c2=O)SC(=S)N1Cc1ccco1	OXTR agonist 39.8, V1aR counter 55.5 (no result: TRPML3 ag, TRPN1 ag)
CCCCN1C(=O)/C(=C/C=C2/CC(C)(C)CN2C)SC1=S	TRPML3 ag 14.0, TRPN1 ag 26.1, OXTR agonist 51.6, V1aR counter 65.6
Cc1nn(Cc2ccccc2)c2sc(C(=O)N3CCN(Cc4ccc5c(c4)OCO5)CC3)cc12	none
CC(C)(C)NC(=O)CSc1nc2cccnc2n1C1CCCCC1	none (no result: TRPML3 ag, TRPN1 ag)
CC(C)n1cc(/C=N/Nc2ccc(Cl)c(C(=O)O)c2)c2ccccc21	none (no result: TRPML3 ag, TRPN1 ag)
O=C(Nc1ccccc1)c1ccccc1NS(=O)(=O)c1ccc(Cl)s1	TRPML3 ag 16, TRPN1 ag 29
Cc1ccc(N2C(=O)c3cccc4c(N)ccc(c34)C2=O)c2cccnc12	TRPML3 ag 28, TRPN1 ag 182, OXTR agonist 133, V1aR counter 139
COc1cc(Nc2cc(C)nc3ncnn23)cc(OC)c1OC	none
CC[n+]1c(/C=C2\Sc3ccccc3N2C)ccc2cccc(C)c21	TRPML3 ag 17.9, TRPN1 ag 41.7 (no result: OXTR potentiator, OXTR agonist, V1aR counter)
N#C/C(=C\c1ccc(N2CCOCC2)o1)C(=O)NC1CCCCC1	none
Cc1cc(C)nc(NS(=O)(=O)c2ccc(NC(=O)C3(c4ccc([N+](=O)[O-])cc4)CCCC3)cc2)n1	OXTR agonist 22, V1aR counter 22
O=C(NNC(=O)C1CC(c2cccs2)=NO1)NC1CCCCC1 (stereo not drawn)	none
CN(C)NC(=S)Nc1cccc(C(F)(F)F)c1	none
O=C(Nc1nnc(C(F)(F)F)s1)c1ccc(Br)s1	TRPML3 ag 19.3, TRPN1 ag 28.7
O=C(NCc1ccco1)c1sc(=S)n2c1[nH]c(=O)c1ccccc12	OXTR agonist 24, V1aR counter 21
Cc1ccc(CONC(=O)c2cccc([N+](=O)[O-])c2)cc1	none (no result: TRPML3 ag, TRPN1 ag)
COc1ccc(NC(=O)CSc2nc(N)c(NC(=O)c3ccccc3F)c(=O)[nH]2)cc1	none (no result: TRPML3 ag, TRPN1 ag)
O=S(=O)(c1ccccc1)c1ccc(N2CCCCCC2)cc1	none (no result: TRPML3 ag, TRPN1 ag)
O=C(CNCc1ccc(Cl)cc1)Nc1ccc(C(=O)N2CCCCC2)cc1	none (no result: TRPML3 ag, TRPN1 ag)
CCOc1ccc(C(=O)COC(=O)c2cc(=O)[nH]c3ccccc23)cc1	none (no result: TRPML3 ag, TRPN1 ag)
c1ccc(-[n+]2nc(Nc3cccc4ccccc34)sc2-c2c3ccccc3cc3ccccc23)cc1	none (no result: TRPML3 ag, TRPN1 ag)
COc1cc(/C=C2\SC(=S)N(NS(=O)(=O)c3ccccc3)C2=O)ccc1O	TRPML3 ag 16.7, TRPN1 ag 24.9, OXTR agonist 23.6, V1aR counter 40.7
CC(=O)Nc1cccc(N/C(N)=N/c2nc(C)cc(C)n2)c1	none
COC(=O)c1ccc(NC(=S)NC(=O)c2cc(-c3ccccc3)nc3ccccc23)cc1	none
CN(C)S(=O)(=O)N1C(=O)c2ccccc2C1=O	none
COc1cc(N/C(N)=N/c2nc(C)cc(C)n2)c(OC)cc1Cl	none
CC1CCC(NC(=O)CSc2nncs2)CC1 (stereo not drawn)	none (no result: TRPML3 ag, TRPN1 ag)
OC(c1cc(-c2ccc(C(F)(F)F)cc2)nc(C(F)(F)F)c1)C1CCCCN1 (stereo not drawn)	OXTR agonist 23, V1aR counter 26
COc1cc(/C=C2\SC(=S)N(NC(=O)c3ccc(O)c(OC)c3)C2=O)ccc1O	OXTR agonist 36.8, V1aR counter 28.9 (no result: TRPML3 ag, TRPN1 ag)
O=C(N/N=C/c1c(O)ccc2ccccc12)c1cccc(C(F)(F)F)c1	TRPML3 ag 15, TRPN1 ag 35, OXTR agonist 46, V1aR counter 53
Cn1cc2cc([N+](=O)[O-])ccc2n1	none
CC[n+]1ccccc1/C=C1\Sc2ccc(C)cc2N1C	none (no result: TRPML3 ag, TRPN1 ag)

Assay outcomes: PubChem BioAssay, The Scripps Research Institute Molecular Screening Center
